Screens (PubChem BioAssay)
E-selectin induc: E-selectin induction in HUVECs, primary screen, imaging, HUVEC, immunofluorescence imaging, single point; normalized: neutral wells 0, TNF-alpha wells 100; 0.37% of 260,000 active; activation, % at 7.58 µM; P16581;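 active means mean E-selectin-positive cell signal at least 10% of the positive control, reached in at least 60% of replicates, without over 20% cell loss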
Target sequence (P16581 whole entry, looked up): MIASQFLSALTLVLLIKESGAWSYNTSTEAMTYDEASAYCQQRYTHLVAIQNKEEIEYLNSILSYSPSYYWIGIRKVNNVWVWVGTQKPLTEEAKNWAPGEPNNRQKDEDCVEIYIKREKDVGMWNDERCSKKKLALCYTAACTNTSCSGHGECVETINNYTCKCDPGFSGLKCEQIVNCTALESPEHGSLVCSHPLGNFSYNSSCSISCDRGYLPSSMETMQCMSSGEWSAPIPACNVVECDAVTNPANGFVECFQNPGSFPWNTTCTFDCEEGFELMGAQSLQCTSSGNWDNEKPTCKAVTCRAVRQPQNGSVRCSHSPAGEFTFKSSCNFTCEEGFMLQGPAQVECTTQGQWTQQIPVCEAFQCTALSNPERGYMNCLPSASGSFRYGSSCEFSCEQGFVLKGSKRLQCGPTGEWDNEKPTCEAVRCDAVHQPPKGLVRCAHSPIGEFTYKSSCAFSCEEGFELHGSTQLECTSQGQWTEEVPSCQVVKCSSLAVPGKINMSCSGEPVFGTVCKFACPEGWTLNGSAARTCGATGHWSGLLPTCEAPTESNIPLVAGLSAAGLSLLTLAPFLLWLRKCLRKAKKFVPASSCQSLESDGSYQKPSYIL
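System: HUVEC / Compound: single concentration / Signal: immunofluorescence imaging / Read-out: percent E-selectin-positive cells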
XiGFP reactiv: activators of inactive X chromosome reactivation, primary screen, imaging, XiGFP fibroblasts, GFP high-content imaging, set 2; XiGFP mouse fibroblasts, % GFP-positive cells imaging, 3 d; cells co-treated with 5-aza-dC sensitizer; scaled so ellipticine positive control = 100%; activation, % at 7.58 µM; 0.055% of 360,000 active; AID 743238, 2013;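 active means mean normalized replicate activation at least 10% and every replicate at or above 10%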;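 further: 0% = median of on-plate neutral control wells and 100% = ellipticine 6 µM median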
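System: 68-5-11 XiGFP fibroblast line | Buffer or medium: DMEM containing 5-aza-dC | Compound: Single point | Times: Compounds 3 days, fix/stain 15 min at room temperature | Benchmarks: Positive control ellipticine, 6 µM final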
F508del corr: F508del CFTR correction, initial screen, CFBE line, single point. CFBE cells, YFP halide quenching; stimulated with forskolin plus potentiator P3; % fluorescence drop versus neutral controls. activity (quench increase), % at 7.58 µM. AID 720511, 2013. 0.36% of 350,000 active;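 active means mean added fluorescence quench of at least 8% versus neutral control, with both replicates also reaching 8%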;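 further: cells transiently co-express mutant CFTR-F508del with the halide-sensitive YFP; corrector assay measuring rescue of mutant channel to the surface after 24 h compound exposure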
Starred values were filed as active, the others as inactive; ? = inconclusive; . = not tested or not shown. In the library only some 0.61% were active in any assay of this set; here they are far more common.

SMILES	E-selectin induc	XiGFP reactiv	F508del corr
CN1/C(=C\C=C2/SC(=S)NC2=O)C(C)(C)c2ccccc21	?	1.1	25.1*
COc1ccc2c3c(n(C)c2c1)[C@H](CO)N(Cc1nccs1)CC31CN(C(=O)CN(C)C)C1	0.1	0.3	0.5
C=CCN=c1scc(-c2ccc3c(c2)NC(=O)CO3)n1/N=C(\C)c1ccccn1	-1.8	0.4	8.7*
CO[C@@H]1CN(C)C(=O)c2ccc(NC(=O)C3CC3)cc2OC[C@H](C)N(Cc2nccs2)C[C@@H]1C	-0.1	-0.2	-0.9
COCC(=O)Nc1ccc2c(c1)C(=O)N(C)[C@H]1CC[C@H](CC(=O)O)O[C@H]1CO2	0.1	0.1	-0.9
CC(C)NC(=O)N(C)C[C@@H]1Oc2ccc(NC(=O)Cn3cnnn3)cc2C(=O)N([C@H](C)CO)C[C@@H]1C	9.4	-0.1	-2.3
COC(=O)c1c(NC(=O)c2ccc([N+](=O)[O-])o2)sc2c1CCN(C(C)C)C2	-0.3	-0.1	6.1
O=C(Nc1ccc(Br)cn1)c1cccc2ccccc12	.	0.6	14.2*
C[C@H]1CN([C@@H](C)CO)C(=O)Cc2cc(NC(=O)C3CC3)ccc2O[C@@H]1CN(C)Cc1ccc2c(c1)OCO2	-11.1	0.0	-0.3
CCNC(=O)Nc1ccc2c(c1)C(=O)N(C)[C@H]1CC[C@H](CC(=O)NCCOC)O[C@H]1CO2	0.0	0.2	-1.4
O=C(N[C@H]1CC[C@@H](CCNC(=O)C2CC2)O[C@H]1CO)c1ccncc1	-0.1	-0.3	-0.7
Cc1ccc(C(=O)CNc2ccc(Cl)cc2)cc1	13.7	-0.1	12.5*
CNC[C@H]1OCCCC[C@H](C)Oc2ccc(NC(=O)Nc3c(C)noc3C)cc2C(=O)N([C@H](C)CO)C[C@@H]1C	0.0	-0.1	-0.7
CC1(S(=O)(=O)O)CC(=O)c2ccccc2C1=O (centres undefined)	0.1	0.4	8.1*
CN(C)S(=O)(=O)c1cccc2c1C(=O)c1ccccc1C2=O	.	-0.1	-0.6
CCCNC(=O)N(C)C[C@H]1Oc2cc(C3=CCCC3)ccc2S(=O)(=O)N([C@@H](C)CO)C[C@@H]1C	0.9	0.4	1.6
C[C@H]1CN([C@@H](C)CO)C(=O)c2cc(NC(=O)CCCCCC(=O)Nc3ccccc3N)ccc2O[C@H]1CN(C)C(=O)Nc1ccc(F)cc1	43.5*	-0.1	-1.8
Cc1ccc(-c2csc(N(CCCN(C)C)C(=O)c3ccco3)n2)cc1	-3.4	0.1	0.0
Cc1noc(C)c1S(=O)(=O)N(C)C[C@H]1OCCCC[C@@H](C)Oc2ccc(NC(=O)NC(C)C)cc2C(=O)N([C@@H](C)CO)C[C@@H]1C	.	0.2	-1.5
CC(=O)NNC(=S)Nc1cccc(F)c1	51.3*	0.1	-2.5
Cn1c(CC(=O)NCCO)c(Sc2ccccc2)c2ccccc21	1.5	0.0	.
COc1ccc(C(=O)Nc2cc(C)c(NC(=O)c3ccccn3)cn2)cc1	.	0.1	0.8
COc1ccc2oc(C(=O)N3CCN(C(=O)c4ccco4)CC3)c(C)c2c1	.	0.0	14.3*
Cc1ccc(S(=O)(=O)Nc2ccc3c(c2)C(=O)N([C@H](C)CO)C[C@H](C)[C@@H](CN(C)C(=O)C2CCCCC2)OCCCC[C@H](C)O3)cc1	0.0	0.1	2.5
CC1C2CCC(C2)C1OC(=O)c1ccccc1C(=O)O (centres undefined)	0.2	0.3	9.4*
SMILES	E-selectin induc	XiGFP reactiv	F508del corr
CCc1cccc(C)c1NC(=O)CCCN1C(=O)NC(C)(C)C1=O	26.6*	0.1	1.1
C[C@@H]1CCCCO[C@H](CN(C)C(=O)Nc2ccccc2)[C@@H](C)CN([C@@H](C)CO)C(=O)c2cc(NS(=O)(=O)c3cccs3)ccc2O1	.	0.0	4.0
CCC(OC(=O)c1nsc(Cl)c1Cl)C(=O)NCc1ccco1 (centres undefined)	-0.8	.	.
C[C@H](CO)N1C[C@H](C)[C@H](CN(C)S(=O)(=O)c2ccc(Cl)cc2)Oc2ccc(NS(=O)(=O)c3ccccc3)cc2C1=O	-0.2	-1.1	-1.5
O=c1c(-c2ccc(O)cc2)coc2cc(O)cc(O)c12	.	.	3.4
O=C(C[C@H]1CC[C@H](NC(=O)Cc2cccnc2)[C@@H](CO)O1)NCc1ccc2c(c1)OCO2	-0.6	0.5	2.3
CCCNC(=O)N1C[C@H](O)COC[C@H]2O[C@@H](CC(=O)N3CCOCC3)CC[C@@H]21	0.1	0.0	0.2
CCOc1ccc(NCC(=O)c2ccc(C)cc2)cc1	0.4	0.1	1.0
CN(C)CC(=O)N[C@@H]1CC[C@H](CCNC(=O)C2CC2)O[C@@H]1CO	-0.4	-0.4	0.8
O=C(C[C@H]1CC[C@@H]2[C@H](COC[C@@H](O)CN2CCc2ccccc2)O1)NCc1ccccc1	0.0	0.2	1.9
C[C@H]1CN([C@@H](C)CO)C(=O)c2cccc(NS(=O)(=O)c3ccccc3)c2O[C@H]1CN(C)Cc1ccc(-c2ccccc2)cc1	-0.3	-0.6	-0.5
CC(C)C(=O)NN(C(=O)c1ccccc1)c1ccccc1	.	0.0	2.2
CO[C@@H](CN(C)S(=O)(=O)c1ccc(C)cc1)[C@H](C)CN([C@@H](C)CO)S(=O)(=O)c1cccc(Cl)c1	0.2	0.1	10.6*
Cc1c(CC(=O)O)c(=O)oc2cc3occ(-c4ccccc4)c3cc12	-0.1	0.3	2.7
COc1ccc(C(=O)N2C[C@@H]3[C@H](c4ccccc42)[C@H](CO)N3C(=O)Cc2ccccn2)cc1	0.0	-0.1	-0.5
O=C(Nc1ccc(C(=O)N2CCCC2)cc1)C1CCCC1	0.1	0.0	4.6
CCCC#Cc1ccc2c(c1)O[C@@H](CN(C)C(=O)c1ccncc1)[C@H](C)CN([C@@H](C)CO)S2(=O)=O	118.2*	-0.9	1.0
CC(=O)N1CCCCN2[C@H](CO)[C@@H](c3ccc(-c4ccc(F)cc4)cc3)[C@H]2C1	0.1	0.0	0.9
CCS(=O)(=O)N1[C@@H](CO)[C@H](c2ccccc2)C12CN(C(=O)C1CC1)C2	0.0	0.0	-3.0
CC(C)CC#Cc1ccc2c(c1)O[C@@H](CN(C)Cc1ccncc1)[C@H](C)CN([C@@H](C)CO)S2(=O)=O	13.3	-0.4	2.8
COc1ccc(NC(=O)NC2(C(=O)N3CCOCC3)CCCCC2)cc1	39.0*	0.4	-0.4
CCCCC(=NCCc1c(C)[nH]c2ccccc12)C1=C(O)CC(c2ccccc2)CC1=O (centres undefined)	.	0.3	8.6*
CC(C)NC(=O)N(C)C[C@@H]1Oc2ccc(NC(=O)Cn3cnnn3)cc2C(=O)N([C@H](C)CO)C[C@H]1C	58.6*	-0.1	1.9
CO[C@@H]1CN(C)C(=O)c2cc(NC(C)=O)ccc2OC[C@H](C)N(CCC(F)(F)F)C[C@H]1C	-0.1	-0.2	0.8
C[C@@H]1CN([C@@H](C)CO)C(=O)c2cc(-c3ccccc3F)cnc2O[C@H]1CN(C)C(=O)C1CCOCC1	-0.1	0.1	-0.9
CN(C)CC#Cc1ccc([C@H]2[C@H](CO)N3C(=O)CN(C(=O)Cc4ccccc4)C[C@@H]23)cc1	-0.3	-0.1	-1.1
COc1ccc(C(=O)Nc2cc(C(C)=O)c(C)oc2=O)cc1	.	0.0	5.3
COc1ccccc1NC(=O)/C(=C\c1cccnc1)NC(=O)c1ccccc1	.	0.3	1.8
